A short description of data set [1]: Prodrug activation in simulated intestinal fluid at 0.01 mg/mL after 60 mins by LC/MS analysis. The note with it: simulated gi fluid, 1 h. The essentials:
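Compound at 0.01 mg/mL in simulated intestinal fluid, mixed and held at 37 °C for 60 min. Samples were injected consecutively onto a C18 reverse-phase HPLC column for analysis. Results are percent disappearance of prodrug.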

The subject of a further data set is Liver. The experiment in a line: Prodrug activation in mouse liver microsomes at 1 uM incubated for 10 mins prior to NADPH addition measured after 30 mins by LC/MS/MS analysis. Particulars: 0.5 h. Also noted: species or system Microsome. The essentials: (§1)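 Liver microsomes were pre-warmed with compound at 37 °C for 10 min, and the reaction was started with NADPH at 1 mM final. A parallel incubation without NADPH served as control. After 30 min at 37 °C, samples were quenched with acetonitrile containing 0.1% formic acid and internal standard, then centrifuged. Supernatant was diluted fivefold and read by LC/MS/MS (SRM, positive ESI). Results are percent of control remaining.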
A general note: Microsomes from liver hold many membrane-bound enzymes, among them those of drug oxidation.

Data set [2] deals with Liver microsomes. The experiment in a line: Prodrug activation in human liver microsomes at 1 uM incubated for 10 mins prior to NADPH addition measured after 30 mins by LC/MS/MS analysis. Particulars: 0.5 h. Details: species or system Microsome. The essentials:
as §1

Data set [3] can be described thus: Half life in simulated gastric fluid at 1 mg/mL. Type of data set: physicochemical.
Data set [4] can be described thus: Half life in simulated intestinal fluid at 1 mg/mL. Type of data set: physicochemical. The note with it: simulated gi fluid.
The subject of data set [5] is Liver microsomes. The experiment in a line: Half life in human liver microsomes at 1 uM. The data set is classed as ADME, Microsome.
A short description of data set [6]: Half life in human plasma at 1 uM. Type of data set: ADME, cell-free.
The subject of data set [7] is Liver microsomes. The experiment in a line: Metabolic stability in human liver microsomes assessed as high CYP1A2 activity-mediated metabolism measured as compound remaining at 1 uM incubated for 10 mins prior to NADPH addition measured after 30 mins by LC/MS/MS analysis relative to control. Particulars: 0.5 h.
The subject of data set [8] is Liver microsomes. The experiment in a line: Metabolic stability in human liver microsomes assessed as low CYP1A2 activity-mediated metabolism measured as compound remaining at 1 uM incubated for 10 mins prior to NADPH addition measured after 30 mins by LC/MS/MS analysis relative to control. The note with it: 0.5 h.
Data set [9] relates to Liver microsomes. The experiment in a line: Metabolic stability in human liver microsomes assessed as low CYP1A2 activity-mediated metabolism measured as compound remaining at 1 uM after 30 mins by LC/MS/MS analysis relative to control. The note with it: 0.5 h.
The test system of data set [10] is Liver microsomes. Particulars: human, 0.5 h, 1 µM.
Data set [11] has as its system Liver microsomes. The experiment in a line: Drug metabolism in human liver microsomes assessed as high CYP1A2 activity-mediated N-hydroxyriluzole formation at 1 uM incubated for 10 mins prior to NADPH addition measured after 30 mins by LC/MS/MS analysis. The data set is classed as ADME, Microsome. The note with it: 0.5 h.

Each structure is given as a SMILES string. Some results are limits rather than exact numbers.

For `C[C@H](N)C(=O)Nc1nc2ccc(OC(F)(F)F)cc2s1`, the Drug metabolism in data set [1] is recorded as 50%; in the data set with Liver, 1%; in the data set on Liver microsomes [2], 0%.
The corresponding values for `C[C@@H](N)C(=O)Nc1nc2ccc(OC(F)(F)F)cc2s1` are 50%, 10% and 4%.
The corresponding values for `CC(C)[C@H](N)C(=O)Nc1nc2ccc(OC(F)(F)F)cc2s1` are 40%, 40% and 6%.
Turning to `N[C@@H](Cc1ccccc1)C(=O)Nc1nc2ccc(OC(F)(F)F)cc2s1`, the Drug metabolism in the data set on Liver turned out to be 2%; in the data set on Liver microsomes [2], 0%.
On to `N[C@H](Cc1ccccc1)C(=O)Nc1nc2ccc(OC(F)(F)F)cc2s1`, for which the Drug metabolism is reported as 0% in data set [1], 12% with Liver and 18% with Liver microsomes [2].
For the compound `N[C@@H](COCc1ccccc1)C(=O)Nc1nc2ccc(OC(F)(F)F)cc2s1`, the Drug metabolism was 0% in data set [1], 0% with Liver and 15% in the data set on Liver microsomes [2]. Further, the half-life at 1 mg/mL in data set [3] was greater than 1 h. The figures for the t1/2 (in [4]; with Liver microsomes [5]) were 1.63 h and greater than 1 h, respectively. This compound had a half-life at 1 µM in data set [6] of 5 h. Besides, the Stability with Liver microsomes [7] was 70%; in the data set on Liver microsomes [8] it was 78%; with Liver microsomes [9], 76%; in the data set with Liver microsomes [10], 77%.
Consider `N[C@H](COCc1ccccc1)C(=O)Nc1nc2ccc(OC(F)(F)F)cc2s1`, for which the Drug metabolism in the data set on Liver turned out to be 24%; with Liver microsomes [2], 0%.
For `COC(=O)Nc1nc2ccc(OC(F)(F)F)cc2s1`, the figures for the Drug metabolism (in [1]; in the data set on Liver; in the data set on Liver microsomes [2]) were 0%, 10% and 0%, respectively.
Turning to `CCOC(=O)Nc1nc2ccc(OC(F)(F)F)cc2s1`, the Drug metabolism in data set [1] is 0%; in the data set on Liver, 8%; in the data set with Liver microsomes [2] it was 7%.
The corresponding values for `CCCOC(=O)Nc1nc2ccc(OC(F)(F)F)cc2s1` are 0%, 15% and 34%.
For the compound `CCCCOC(=O)Nc1nc2ccc(OC(F)(F)F)cc2s1`, the Drug metabolism was 0% in data set [1], 53% with Liver and 13% in the data set with Liver microsomes [2].
The corresponding values for `CCC(C)OC(=O)Nc1nc2ccc(OC(F)(F)F)cc2s1` (centres undefined) are 0%, 23% and 14%.
The corresponding values for `CN(C)CCOC(=O)Nc1nc2ccc(OC(F)(F)F)cc2s1` are 0%, 13% and 10%.
Regarding `CN(C)CCCOC(=O)Nc1nc2ccc(OC(F)(F)F)cc2s1`, the Drug metabolism in data set [1] is 0%; in the data set with Liver it was 71%; with Liver microsomes [2] it was 0%.
`O=C(O)CCC(=O)Nc1nc2ccc(OC(F)(F)F)cc2s1`: the Drug metabolism in data set [1] is 0%; in the data set with Liver it was 70%; in the data set with Liver microsomes [2], 0%.
Regarding `COC(=O)CCC(=O)Nc1nc2ccc(OC(F)(F)F)cc2s1`, the Drug metabolism in data set [1] is recorded as 0%; in the data set on Liver, 77%; with Liver microsomes [2] it was 34%.
The corresponding values for `CC(C)(C)OC(=O)CCC(=O)Nc1nc2ccc(OC(F)(F)F)cc2s1` are 0%, 0% and 21%.
The corresponding values for `O=C(CCC(=O)Nc1nc2ccc(OC(F)(F)F)cc2s1)NCc1cccnc1` are 10%, 0% and 4%.
With `O=C(CCC(=O)Nc1nc2ccc(OC(F)(F)F)cc2s1)NCCN1CCOCC1`, in data set [1], the Drug metabolism is on record as 60%.
`NCCCC(=O)Nc1nc2ccc(OC(F)(F)F)cc2s1`: the Drug metabolism in data set [1] is reported as 0%; in the data set with Liver, 66%; with Liver microsomes [2], 19%.
On to `NCC1(CC(=O)Nc2nc3ccc(OC(F)(F)F)cc3s2)CCCCC1`, for which the Drug metabolism in [1] is 50%.
Consider `O=C(Cc1ccccc1[N+](=O)[O-])Nc1nc2ccc(OC(F)(F)F)cc2s1`, for which the Drug metabolism in data set [1] is on record as 0%; in the data set on Liver, 59%; with Liver microsomes [2], 22%.
Take `Nc1nc2ccc(OC(F)(F)F)cc2s1` [RILUZOLE]: the Drug metabolism result in the data set on Liver microsomes [11] was “Active”.

The half-life is the time needed for the level to fall by half in the phase considered.

Source of the values: ChEMBL document CHEMBL2086375 (Bioorg Med Chem, 2012).
